Measurements: ChEMBL document CHEMBL1125596, “3-Alkyl-4-aminobutyric acids: the first class of anticonvulsant agents that activates L-glutamic acid decarboxylase” (1991)

What was measured:
[1] = Tested for activation of Glutamate decarboxylase; the ratio of Vmax in the presence of activators to the Vmax in the absence of activators at a concentration of 2.5 mM.
Outline: (§1)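 Purified GAD (57 µg; sp act. 7.8 nmol/min·mg), 50 mM potassium phosphate pH 7.2, 37 °C, 60 min. Substrate L-glutamate 0.5–0.10 mM spiked with [1-14C]-L-glutamate. Activator at 2.5–0.05 mM. Reaction quenched with 6 M H2SO4; released 14CO2 trapped in KOH center well and counted. Vmax taken from 1/dpm vs 1/[glutamate] plots. Activation is Vmax(+activator)/Vmax(none) ×100%.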

[2] = Tested for activation of Glutamate decarboxylase; the ratio of Vmax in the presence of activators to the Vmax in the absence of activators at a concentration of 250 uM.; outline: as §1
[3] = Tested for activation of Glutamate decarboxylase; the ratio of Vmax in the presence of activators to the Vmax in the absence of activators at a concentration of 1.0 mM.; outline: as §1
[4] = Compound was tested for anticonvulsant activity in Mice by iv administration at the dose of 30 mg/kg; 2/10; assay type: functional, Mus musculus
Outline: (§2)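 Male CF-1 mice (20-28 g), compound given iv. 120 min later, low-intensity corneal electroshock (17 mA base-to-peak sinusoidal, 0.2 s). Protection was scored as prevention of hindlimb tonic extensor seizure and reported as number protected/number tested.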

[5] = Compound was tested for anticonvulsant activity in Mice by iv administration at the dose of 100 mg/kg; 3/5; assay type: functional, Mus musculus; outline: as §2
[6] = Compound was tested for anticonvulsant activity in Mice by iv administration at the dose of 100 mg/kg; 2/10; assay type: functional, Mus musculus; outline: as §2
[7] = Compound was tested for activation of Glutamate decarboxylase which is the ratio of Vmax in the presence of activators to the Vmax in the absence of activators at a concentration of 500 uM.; outline: as §1
[8] = Compound was tested for activation of Glutamate decarboxylase which is the ratio of Vmax in the presence of activators to the Vmax in the absence of activators at a concentration of 50 uM.; outline: as §1
[9] = Compound was tested for activation of Glutamate decarboxylase which is the ratio of Vmax in the presence of activators to the Vmax in the absence of activators at a concentration of 100 uM.; outline: as §1
[10] = Compound was tested for anticonvulsant activity in Mice by iv administration at the dose of 100 mg/kg.; assay type: functional, Mus musculus; outline: as §2
[11] = Compound was tested for anticonvulsant activity in Mice by iv administration at the dose of 100 mg/kg; 5/10; assay type: functional, Mus musculus; outline: as §2
[12] = Compound was tested for anticonvulsant activity in Mice by iv administration at the dose of 100 mg/kg; 4/10; assay type: functional, Mus musculus; outline: as §2
[13] = Compound was tested for anticonvulsant activity in Mice by iv administration at the dose of 100 mg/kg; assay type: functional, Mus musculus; outline: as §2
[14] = Compound was tested for anticonvulsant activity in Mice by iv administration at the dose of 100 mg/kg; 0/10; assay type: functional, Mus musculus; outline: as §2
[15] = Compound was tested for anticonvulsant activity in Mice by iv administration at the dose of 14.4 mg/kg; 9/10; assay type: functional, Mus musculus; outline: as §2
[16] = Compound was tested for anticonvulsant activity in Mice by iv administration at the dose of 100 mg/kg; 6/10; assay type: functional, Mus musculus; outline: as §2

SMILES | Activity [1] | Activity [2] | Activity [3] | other results
CCC(C)C(CN)CC(=O)O (stereo not drawn) | 169 | 105 | 119 | No. of animals protected [4]: 2
CCCC(CN)CC(=O)O (stereo not drawn) | 156 | 105 | 112 | No. of animals protected [5]: 3
NCC(CC(=O)O)C1CCCCC1 (stereo not drawn) | 125 | 100 | 100 | 
CCCCC(CN)CC(=O)O (stereo not drawn) | 178 | 105 | 117 | No. of animals protected [6]: 2
NCC1(CC(=O)O)CCCCC1 | 178 | 105 | 145 | 
CC(CN)CC(=O)O (stereo not drawn) | 239 | 128 | 168 | Activity [7]: 142; Activity [8]: 107; Activity [9]: 118; No. of animals protected [10]: 3
CC(C)(C)C(CN)CC(=O)O (stereo not drawn) | 295 |  | 174 | Activity [7]: 147; Activity [9]: 117; No. of animals protected [11]: 5
CC(C)(C)CC(CN)CC(=O)O (stereo not drawn) | 279 | 130 | 181 | No. of animals protected [12]: 4
C[C@@H](CN)CC(=O)O | 327 |  | 202 | Activity [7]: 185; Activity [9]: 128; No. of animals protected [13]: 5
CC(C)CCC(CN)CC(=O)O (stereo not drawn) | 142 | 109 | 118 | No. of animals protected [14]: 0
C[C@H](CN)CC(=O)O | 170 | 103 | 118 | No. of animals protected [10]: 5
CCCC(CCC)C(=O)O | 207 |  | 138 | Activity [7]: 124; Activity [9]: 115
CC(C)CC(CN)CC(=O)O (stereo not drawn) |  | 109 |  | No. of animals protected [15]: 9
CCC(CN)CC(=O)O (stereo not drawn) | 172 | 108 | 128 | No. of animals protected [10]: 5
CC(C)(CN)CC(=O)O | 174 | 109 | 125 | No. of animals protected [10]: 8
CC(C)C(CN)CC(=O)O (stereo not drawn) | 140 | 104 | 108 | No. of animals protected [16]: 6
CCCCCNCC(N)=O | 230 | 126 | 170 | 
